Hits are enriched below; roughly 1.8% of the tested compounds scored in any of these assays.
Statin myotox sup = suppressors of statin myotoxicity in C2C12 myotubes, primary screen, cell-based, single point, plate reader | AID 602340, 2012 | C2C12 myotubes + simvastatin, ATP luminescence, 48 h; scaled: DMSO 0, geranylgeraniol control 100 | rescue of ATP level, % at 7.49 µM | actives 0.78% (n = 330,000);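 active = mean ATP rescue above about 67%, or every replicate alone reaching that limit, limit read from the data, passing the limit was not always enough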;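 also: myotubes were challenged with 10 µM simvastatin during compound exposure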
Efflux pump mplx = inhibitors of Candida efflux pumps in yeast, primary screen, S. cerevisiae, Nile Red, multiplex; inhibition, % at 10 µM; actives 0.44% (n = 330,000); S. cerevisiae Candida pump triplex;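 active = plate passing quality check with inhibition over a set limit, or well fluorescence over plate mean plus 4 SD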;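 also: Nile Red retained in pooled yeast measured as flow cytometry median fluorescence; 0% = buffer negative control and 100% = Enniatin B positive control; higher means more Nile Red kept so more efflux inhibition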
Cneo AK release = Cryptococcus neoformans cell lysis inducers, primary screen, AK release luminescence, single concentration; lysis activity, % at 15 µM; C. neoformans lysis, adenylate kinase release luminescence, 4 h; normalised: neutral wells 0, clomiphene wells 100; AID 651654, 2012; actives 0.2% (n = 360,000);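 active = mean lysis activity across replicates of at least 80%, whatever share of replicates individually reach that level; inactive = mean lysis activity below 80%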
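Schedule: static 4 h at 37 °C with compound, 1 h detection; system: C. neoformans cells; benchmarks: Clomiphene as positive control; buffer or medium: fresh YPD medium; measure: luminescence rise reflecting yeast cell lysis; measured by: luminescent adenylate kinase detection reagent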
SUMO Mot1 rescue = yeast Mot1-301 growth rescue at high temperature, primary screen, SUMOylation pathway inhibitor project, S. cerevisiae, ATP luminescence, 38.5C; AID 2716, 2010; S. cerevisiae Mot1-301 growth rescue; percent above DMSO median, 100 means doubled; growth rescue, % at 18.8 µM; actives 1% (n = 320,000);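 active = every valid replicate shows activation above 250% relative to neutral control wells; inactive = the rest, any valid replicate at or below 250%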;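 also: OY570 slx delta 5 strain wells were the positive control but not used for scaling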
* = called active by the depositor; . = no result given; + = active, no number; ! = not active in a repeat.

SMILES | Statin myotox sup | Efflux pump mplx | Cneo AK release | SUMO Mot1 rescue
C=CCNC(=O)c1ccc(OC)cc1 | 1.7 | 0.1 | 1.8 | -6.9
CCCc1nnc(N2C(=O)c3cccc4cccc(c34)C2=O)s1 | 85.2* | 0.1 | 0.5 | -5.5
Cn1c(=O)c2c(nc(NC3CCCCC3)n2CC(O)COc2ccccc2)n(C)c1=O (stereo not given) | 81.0* | -0.1 | 0.2 | -14.8
C[C@H]1CN([C@@H](C)CO)C(=O)c2cc(NC(=O)Nc3cccc4ccccc34)ccc2O[C@@H]1CN(C)C(=O)Nc1ccc(C(F)(F)F)cc1 | 29.5 | . | 89.9* | .
O=C(COc1coc(CN2CCN(c3ccc(F)cc3)CC2)cc1=O)NC1CCCC1 | 11.7 | -0.1 | -0.9 | 297.3*
CCNC(=O)Nc1ccc2c(c1)C(=O)N(C)[C@H]1CC[C@H](CC(=O)N[C@@H](C)c3ccccc3)O[C@H]1CO2 | -5.4 | . | 90.6* | .
CCCCCC[n+]1ccccc1/C=C/c1ccc(N(C)C)cc1 | -50.4 | . | -1.6 | .
COc1ccc(CN(C)C[C@H]2Oc3ccc(NS(=O)(=O)c4cccs4)cc3CC(=O)N([C@H](C)CO)C[C@H]2C)cc1 | 48.2 | . | . | .
CCCC(C)C(=O)Nc1ccncc1 (stereo not given) | 5.6 | 0.1 | 3.4 | -2.4
CNC(=O)C[C@@H]1CC[C@@H]2[C@H](COc3ccc(NC(=O)c4cc(C)on4)cc3C(=O)N2C)O1 | 5.4 | . | 95.8* | .
CC(C)c1ccccc1NC(=S)NN(Cc1ccccc1)c1ccccc1 | . | -0.1 | 230.6* | 40.8
CC(C)NC(=O)NCC[C@@H]1CC[C@@H](NC(=O)CN(C)C)[C@@H](CO)O1 | 6.8 | . | 96.7* | .
C[C@H]1CN([C@@H](C)CO)C(=O)c2cc(NS(=O)(=O)c3ccc(F)cc3)ccc2O[C@@H]1CN(C)S(=O)(=O)c1ccccc1 | 19.6 | . | 104.5* | .
Cc1ccccc1NC(=O)CSCCO | -1.7 | 0.0 | 0.2 | 508.2
CCOC(=O)/C(C#N)=C/Nc1cc(C(C)(C)C)sc1C(C)=O | . | -0.1 | . | 13.0
Cc1ccc(CN2CCN(Cc3cc(=O)c4ccccc4[nH]3)CC2CCO)o1 (stereo not given) | . | 0.1 | . | .
C[C@H]1CCC(=O)N([C@H](CSc2ccc(Br)cc2)Cc2ccccc2)CC1 | 13.2 | -0.3 | -4.3 | 6.9
Cc1noc(C)c1NC(=O)Nc1cccc2c1O[C@H](CN(C)S(=O)(=O)c1ccc(F)cc1)[C@@H](C)CN([C@H](C)CO)C2=O | 81.2*! | -0.2 | -3.0 | -2.1
CC1CCC(NC(=O)C2CCC(CNc3c(N4CCCCC4)c(=O)c3=O)CC2)CC1 (stereo not given) | . | -0.1 | -1.6 | -11.0
COc1ccc(OCC(=O)Nc2ccc(N3CCN(C(=O)c4ccco4)CC3)cc2)cc1 | . | 0.1 | . | -3.9
COc1ccc(NC(=O)Nc2ccc3c(c2)C(=O)N([C@@H](C)CO)C[C@@H](C)[C@H](CN(C)C(=O)Cc2ccccc2)OCCCC[C@H](C)O3)cc1 | . | . | 114.8* | .
O=C(O)CC(NC(=O)OCc1ccccc1)c1ccccc1 (stereo not given) | 93.3* | 0.0 | -1.2 | 2.8
CCn1nc(C)c(C2C(C#N)=C(N)OC3=C2C(=O)CCC3)c1C (stereo not given) | . | -0.3 | . | -12.4
Brc1ccc2[nH]c3c(N4CCc5ccccc5C4)ncnc3c2c1 | . | 0.2 | . | 344.0*
CC(C)NC(=O)Nc1ccc2c(c1)C(=O)N([C@@H](C)CO)C[C@@H](C)[C@H](CN(C)C(=O)Cc1ccccc1)OCCCC[C@@H](C)O2 | . | . | 94.6* | .
SMILES | Statin myotox sup | Efflux pump mplx | Cneo AK release | SUMO Mot1 rescue
O=C(c1cncc(Br)c1)N1CCN(S(=O)(=O)c2ccc(Cl)cc2)CC1 | 3.5 | 0.0 | 1.0 | 306.3*
COc1ccc([C@H]2CC(=O)C=C(c3ccc(F)nc3)C2)cc1OC | 89.6* | -0.1 | -0.9 | 14.2
Cc1nc2scc(-c3cccs3)c2c(=O)[nH]1 | 5.6 | -0.2 | -0.3 | 4.8
Cc1c(CC(=O)O)c(=O)oc2c(C)c(OCc3ccccc3)ccc12 | 2.6 | 0.1 | 0.4 | -8.2
CC=Cc1ccc2n(c1=O)C[C@H]1[C@H](CO)[C@@H](C(=O)NCc3ccc4c(c3)OCO4)[C@@H]2N1C(=O)C1CC1 (mixture of isomers) | -7.6 | . | 104.2* | .
O=C1CCC(C(=O)OCC(=O)N2N=C3/C(=C\c4ccccc4)CCCC3C2c2ccccc2)N1 (stereo not given) | -1.1 | . | 0.8 | .
COc1cc(CO)cc(I)c1O[C@H]1C=C(C(=O)NCCO)C[C@@H](N(CC2CCCCC2)C(=O)c2cc3ccccc3oc2=O)[C@@H]1O | . | . | 91.6* | .
COc1ccc(NC(=O)Cn2nnc(-c3ccccc3)c2COc2ccc3ccccc3c2)cn1 | 8.0 | . | 12.9 | .
Nc1cccc2c1C(=O)N(C(=O)c1cccc(S(=O)(=O)N3CCCC3)c1)C2=O | 137.7* | -0.2 | -2.4 | .
O=C(CCNS(=O)(=O)c1ccccc1)N1CCC(Cc2ccccc2)CC1 | 11.4 | 0.0 | -1.0 | 16.7
COc1ccc(C2(C)NC(=O)N(CC(=O)Nc3c(C)n(C)n(-c4ccccc4)c3=O)C2=O)cc1 (stereo not given) | 0.9 | -0.1 | -0.7 | 204.8
COc1cccc(C2/C(=C(\O)c3ccc4c(c3)OCCO4)C(=O)C(=O)N2CCN(C)C)c1 (stereo not given) | -3.6 | -0.2 | 3.0 | 352.5*
Nc1ncc([N+](=O)[O-])cc1S(=O)(=O)c1ccccc1 | -3.6 | 0.1 | 2.2 | -9.0
Cc1cc(=O)n2c(C)n[nH]c2n1 | 120.5* | -0.1 | 0.6 | -2.5
O=C(Cn1nnc(-c2ccc(N3CCOCC3)cc2)n1)N1CCOCC1 | . | -0.1 | . | 5.7
CCOC(=O)CC(NC(C)=O)c1ccc([N+](=O)[O-])cc1 (stereo not given) | -6.9 | 1.1 | -1.5 | -4.1
Cc1noc(C)c1NC(=O)Nc1cccc2c1O[C@H](CN(C)S(=O)(=O)c1cn(C)cn1)[C@H](C)CN([C@H](C)CO)C2=O | -4.1 | . | 96.3* | .
CO[C@@H]1CN(C)C(=O)c2cc(NS(=O)(=O)C3CCCCC3)ccc2OC[C@H](C)NC[C@@H]1C | -1.8 | . | 85.6* | .
COCCCN1C(=O)C(=O)/C(=C(/O)c2ccc(C)cc2)C1c1ccccc1 (stereo not given) | . | 0.1 | 2.8 | -14.0
O=C(CSc1ccc2nnc(-c3cccnc3)n2n1)Nc1ccccc1 | . | 0.2 | 1.8 | 20.6
O=C1c2ccccc2C(=O)N1CCCc1nc2ccccc2c(=O)n1CCCn1ccnc1 | -0.6 | 0.1 | -0.5 | 2.0
Cc1ccc(-c2nc3c(c(SCC(=O)N4CCOCC4)n2)Cc2c(CO)cnc(C)c2O3)cc1 | -7.4 | 0.1 | 1.2 | -7.2
C[C@@H]1CN([C@@H](C)CO)C(=O)CCCn2nncc2CO[C@H]1CN(C)CC1CCCCC1 | 1.6 | . | -1.5 | .
CCCc1c(C(=O)N/N=C/c2ccc(OCc3ccccc3)cc2)nnn1-c1nonc1N | -7.1 | . | -1.1 | .
Cc1cccc(CC(=O)NC2CCN(C)CC2)c1 | 2.3 | 0.3 | -0.7 | 4.8
SMILES | Statin myotox sup | Efflux pump mplx | Cneo AK release | SUMO Mot1 rescue
C[C@H](CO)N1C[C@H](C)[C@H](CN(C)C)OCCCC[C@H](C)Oc2ccc(NC(=O)Nc3ccccc3)cc2C1=O | 0.5 | . | . | .
CCOC(=O)CCCNC(=O)COC(=O)c1cc2ccccc2cc1O | -0.1 | -0.1 | -1.3 | 5.0
Cc1ccc(C)c(/C=N/NC(=S)NCCc2ccccc2)c1 | 132.5* | 0.2 | 1.3 | 244.9
C[C@H](CO)N1C[C@H](C)[C@H](CN(C)C(=O)NC2CCCCC2)OCCCC[C@H](C)Oc2ccc(NS(=O)(=O)c3cn(C)cn3)cc2C1=O | -19.7 | . | 90.3* | .
COc1cccc(-c2c(NC(=O)c3ccco3)oc3ccccc3c2=O)c1 | -1.6 | 0.3 | 0.1 | 519.0*
COc1ccc(NC(=O)Nc2ccc3c(c2)[C@H]2C[C@H](CC(=O)NC4CCCCC4)O[C@@H](CO)[C@H]2O3)cc1 | 0.3 | . | 21.0 | .
COCc1nnc(NC(=O)C23CC4CC(CC(C4)C2)C3)s1 | 14.8 | . | -0.8 | .

Screening data deposited in PubChem by several laboratories.
